Data set [1] in a line: Safety: adverse event reports and clinical laboratory assessments. The format is in vivo, human. The essentials: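 Open-label parallel-group study in postmenopausal women with osteoporosis, randomised 2:1. […] Group B received midazolam only. Adverse events recorded at any time through day 47 follow-up. Clinical laboratory tests at screening (21 days pre-treatment) and day 17. All treated subjects analysed.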

For data set [2] the following is noted: 2 mg oral midazolam dose; sample collection at 0.25 h; ref Winter et al. [2013]; cited from earlier work.
Data set [3] can be described thus: Plasma midazolam pharmacokinetics after 2 mg oral doses on day 1 and day 16. The settings on record: for AUC(0-t) / AUC(0-inf) / Cmax / half-life: human, plasma; for AUC(0-inf): AUCinf; for half-life: t1/2, Group B (midazolam alone).
The subject of data set [4] is CYP3A4. The settings on record: healthy volunteers; ref Gupta et al. [2012]; cited from earlier work.
The subject of data set [5] is CYP3A4. Type of data set: in vivo, human. The following applies: single 60 mg SC dose of denosumab; postmenopausal women with osteoporosis.
Data set [6] in a line: Serum denosumab concentration by validated ELISA. Type of data set: in vivo, human. The following applies: day 16 (14 days after a 60 mg SC dose); Group A.
A further data set deals with RANKL. Nature of the data set: Serum C-telopeptide. The format is in vivo, human. The following applies: Group A; denosumab 60 mg SC on day 2.
For data set [7] the following is noted: 60 mg SC dose; ref Bekker et al. [2004]; cited from earlier work.
Setting [8] is: Group A (midazolam + denosumab), N = 17.
The mark [9] stands for this setting: Group B (midazolam alone), period effect, n = 8.
Where [10] appears, read: po, 2 mg, Group B (midazolam alone), day 1, 2 mg oral, mean (SD), N = 8.
[11] abbreviates: po, 2 mg, Group B (midazolam alone), day 16, 2 mg oral, mean (SD), N = 8.

The AUC(0-t) is exposure summed from dosing to a finite time, without extrapolation to infinity. The term AUC(0-inf) denotes the area under the concentration-time curve extrapolated to infinity. Lower therefore signals less exposure. Broadly, the Cmax is the highest concentration seen after dosing. Usually half-life stands for the time in which the quantity being followed falls by half. A high value points to slow loss. Turning to `Cc1ncc2n1-c1ccc(Cl)cc1C(c1ccccc1F)=NC2` [midazolam], the somnolence incidence in data set [1] (Group A, day 1 (prior to administration of denosumab), 7 of 19 subjects) is reported as 37%; in data set [1] (Group B, day 1, 2 of 8 subjects), 25%; in data set [1] (day 16 (after the second midazolam dose)) it was “no subjects”; in data set [1] (days 2 to 15), “no subjects”. Besides, the “changes in clinical laboratory values from baseline” value in data set [1] (screening to day 17) is recorded as “unremarkable”. Further, the “deaths, withdrawal due to adverse events, serious adverse events” value in data set [1] (whole study) was “No deaths, withdrawal due to adverse events, or serious adverse events”. Besides, the “mean Cmax” value in data set [2] is recorded as 11.9 ng/mL. For the same compound, the “AUC0–inf, ratio of day 16/day 1, LS mean” value in data set [3] (setting [8]) is reported as 1.02. Also, the “AUC0–t, ratio of day 16/day 1, LS mean” value in data set [3] (setting [8]) was 1.02. In addition, in data set [3] (setting [8]), the “Cmax, ratio of day 16/day 1, LS mean” value worked out at 1.04. Besides, in data set [3] (Group A, day 1, midazolam 2 mg oral, mean (SD), N = 17), the AUCinf is 35.6 (16.4) ng·h/mL. Moreover, in data set [3] (Group B (midazolam alone), day 16, 2 mg oral, median (range), N = 8), the Tmax is reported as 0.5 (0.5–1.0) hr. Besides, in data set [3] (setting [9]), the “AUC0–inf, point estimate for the ratio of the least square means (day 16/day 1)” value is reported as 0.98. Besides, in data set [3] (setting [9]), the “AUC0–t, point estimate for the ratio of the least square means (day 16/day 1)” value is 0.98. Further, the “Cmax, point estimate for the ratio of the least square means (day 16/day 1)” value in data set [3] (Group B (midazolam alone), period effect, n = 8, 90% CI 0.82 to 1.33) is on record as 1.05. Besides, the exposure AUC(0-t) in data set [3] (oral) was determined as 31 ng·h/mL; in data set [3] (po, 2 mg), 30.4 ng·h/mL. In addition, the total exposure AUC(0-inf) amounted to 31 ng·h/mL in data set [3] (setting [10]) and 29.3 ng·h/mL in data set [3] (setting [11]). The Cmax came out at 11.3 ng/mL in data set [3] (setting [10]) and 10.9 ng/mL in data set [3] (setting [11]). For the same compound, the half-life in data set [3] (po, 2 mg, day 1, 2 mg oral, mean (SD), N = 8) was 6.2 h; in data set [3] (po, 2 mg, day 16, 2 mg oral, mean (SD), N = 8), 6.22 h.

Regarding `C[C@@H]1CCN(C(=O)CC#N)C[C@@H]1N(C)c1ncnc2[nH]ccc12` [tofacitinib], in the data set with CYP3A4 [4], the “effects on CYP3A4 activity (midazolam pharmacokinetics)” value is “lack of effects”.

For the compound “denosumab: fully human monoclonal immunoglobulin G2 (IgG2) that binds to and neutralizes RANKL activity”, in the data set on CYP3A4 [5], the “effect on CYP3A4 activity (based on midazolam pharmacokinetics)” value is “no effect”. Besides, the “serum denosumab concentration, mean (SD)” value in data set [6] is recorded as 5790 (1800) ng/mL. Further, in the data set on RANKL, the “sCTX concentrations on day 16 lower than those on day 2, on average” value was around 81%. Moreover, the “time by which maximal pharmacodynamic effects are observed” value in data set [7] was at most 1 week.

The values are drawn from PMC4184705 (Pharmacology Research & Perspectives, 2014).
